Measured values: ChEMBL document CHEMBL4350999, “Enhanced tumor retention of NTSR1-targeted agents by employing a hydrophilic cysteine cathepsin inhibitor” (Eur J Med Chem, 2019)
The source made the active and inactive calls. The calls are words filed in the database; no cut-off is given here.

Tests used:
Cathepsin B [1] = target: T1, Cathepsin B (Homo sapiens, UniProt P07858); experiment: Inhibition of human liver cathepsin B assessed as pseudo Michaelis-Menten constant at 10 nM using varying levels of Z-Arg-Arg-AMC as substrate measured every 5 mins for 1 hr by fluorescence assay
[2] = Drug excretion in SCID mouse xenografted with human HT-29 cells pretreated for 1 hr with colchicine at 1 mg/kg, ip followed by 177Lu labelled compound at 0.37 MBq/mouse, iv measured at 24 hrs by gamma counter analysis; format: ADME, organism-based; conditions: in vivo
Outline: (§1)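 Female SCID mice bearing s.c. flank HT-29 xenografts (5 × 10^6 cells in Matrigel, ~80 mm3). Given 10 μCi (0.37 MBq) 177Lu conjugate i.v. by tail vein; groups sacrificed at 4, 24, 72 h. Tissues weighed and gamma-counted as %ID/g, excretion as %ID; n = 5, mean ± SD. Blocking arms: colchicine 1 mg/kg i.p. beforehand, or D-lysine 40 mg/kg co-injected.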

[3] = Drug localization in endolysosomal compartment of human HT-29 cells assessed as co-localization efficiency at 5 uM incubated for 2 hrs and measured over 24 hrs using natEu labelled compound by lysotracker green staining based confocal microscopic analysis relative to control; format: ADME, subcellular; conditions: ht-29, 5 µM
Outline: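 HT-29 cells (1.25 × 10^5/well) loaded with natEu conjugate (5 μM), washed, then chased in fresh medium up to 24 h. Lysotracker Green (100 nM) applied 2 h before each read; cells fixed and imaged confocally at 405/488 nm. Per-cell mean fluorescence and Lysotracker co-localization quantified.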

Procathepsin L = Procathepsin L (Homo sapiens, UniProt P07711); experiment: Binding affinity to human liver cathepsin L assessed as protein-conjugate adduct formation at 0.74 MBq incubated for 30 mins in presence of E-64 using 177Lu labelled compound by SDS-PAGE analysis; conditions: 0.74 M
Procathepsin L, sequence (P07711 114-333 limits assumed): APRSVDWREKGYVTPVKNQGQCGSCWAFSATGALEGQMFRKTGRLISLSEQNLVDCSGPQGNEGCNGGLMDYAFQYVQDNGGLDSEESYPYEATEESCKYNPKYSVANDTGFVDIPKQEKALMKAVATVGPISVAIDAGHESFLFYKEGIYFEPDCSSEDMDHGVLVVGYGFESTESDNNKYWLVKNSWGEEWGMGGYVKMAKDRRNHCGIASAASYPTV
Outline: (§2)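 Purified human liver CatB or CatL (3 nM) in 50 mM sodium acetate/1 mM EDTA pH 5.0 incubated 30 min with 177Lu conjugate (500,000 cpm) in Tris/MgCl2/DTT buffer pH 5.5, alone or with E-64 (10 μM) or N1 (20 μM). Mixtures heated 85 °C 2 min, run on 16% tris-glycine gel at 110 V for 90 min, and read by phosphor autoradiography.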

[4] = Drug uptake in heart of SCID mouse xenografted with human HT-29 cells pretreated for 1 hr with colchicine at 1 mg/kg, ip followed by 177Lu labelled compound at 0.37 MBq/mouse, iv measured at 24 hrs by gamma counter analysis; format: ADME, organism-based; conditions: in vivo
Outline: (§3)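 HT-29 flank xenografts in female SCID mice (5 × 10^6 cells in Matrigel, about 80 mm3). Colchicine 1 mg/kg was given i.p. before a tail-vein injection of 10 μCi (0.37 MBq) of purified 177Lu-conjugate. Tissues were taken at 24 h, weighed and gamma-counted as %ID/g; mean ± SD, n = 5.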

[5] = Ratio of drug uptake in SCID mouse xenograted with human HT-29 cells assessed as tumour retention to drug uptake in spleen of SCID mouse xenografted with human HT-29 cells cotreated with D-lysine at 40 mg/kg measured after 24 hrs using 177Lu labelled compound; format: ADME, organism-based, Tumor/Spleen; conditions: in vivo
[6] = Drug retention in tumor lysates of mouse xenografted with human HT-29 cells assessed as macromolecule associated radioactivity at 29.6 MBq measured after 72 hrs using 177Lu labelled compound by gamma counter analysis relative to control; format: ADME, tissue-based, Neoplasm; conditions: in vivo
Outline: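 HT-29 xenograft mice given 800 μCi (29.6 MBq) 177Lu conjugate i.v. and killed at 72 h. Tumor, liver and kidney homogenized in RIPA with protease inhibitor and supernatants run on SDS-PAGE autoradiography. Other supernatant aliquots filtered through 10 kDa MWCO devices to give the % macromolecule-associated radioactivity; n = 3.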

[7] = Drug uptake in lung of SCID mouse xenografted with human HT-29 cells pretreated for 1 hr with colchicine at 1 mg/kg, ip followed by 177Lu labelled compound at 0.37 MBq/mouse, iv measured at 24 hrs by gamma counter analysis; format: ADME, organism-based; conditions: in vivo; outline: as §3
[8] = Drug retention in tumor lysates of mouse xenografted with human HT-29 cells assessed as macromolecule associated radioactivity at 29.6 MBq co-treated with D-lysine measured after 72 hrs using 177Lu labelled compound by gamma counter analysis relative to control; format: ADME, tissue-based, Neoplasm; conditions: in vivo
[9] = Drug uptake in stomach of SCID mouse xenografted with human HT-29 cells using 177Lu labelled compound at 0.37 MBq/mouse, iv co-treated with D-lysine at 40 mg/kg measured at 24 hrs by gamma counter analysis; format: ADME, organism-based; conditions: in vivo
Outline: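 HT-29 s.c. xenografts in female SCID mice. 177Lu conjugate given i.v. by tail vein at 10 μCi (0.37 MBq)/mouse, co-injected with D-lysine 40 mg/kg. Tissues were taken at 24 h, weighed and gamma counted. Uptake expressed as %ID/g (n = 5, mean ± SD); tumor-to-tissue ratios derived from these values.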

[10] = Drug retention in tumor of mouse xenografted with human HT-29 cells assessed as tissue-conjugate adduct formation at 29.6 MBq co-treated with D-lysine at 40 mg/kg measured after 72 hrs using 177Lu labelled compound by SDS-PAGE analysis; format: ADME, organism-based, Neoplasm; conditions: in vivo
Cathepsin B [11] = target: T1, Cathepsin B; experiment: Binding affinity to human liver cathepsin B assessed as protein-conjugate adduct formation at 0.74 MBq incubated for 30 mins in presence of DOTA-beta-ala-[N-alpha-Me8, Dmt11, Tle12] NT6-13 using 177Lu labelled compound by SDS-PAGE analysis; conditions: 0.74 M; outline: as §2
[12] = Drug uptake in SCID mouse xenografted with human HT-29 cells assessed as tumour retention pretreated for 1 hr with colchicine at 1 mg/kg, ip followed by 177Lu labelled compound at 0.37 MBq/mouse, iv measured at 24 hrs by gamma counter analysis; format: ADME, organism-based; conditions: in vivo; outline: as §1
[13] = Drug uptake in lung of SCID mouse xenografted with human HT-29 cells using 177Lu labelled compound at 0.37 MBq/mouse, iv co-treated with D-lysine at 40 mg/kg measured at 24 hrs by gamma counter analysis; format: ADME, organism-based; conditions: in vivo
Outline: (§4)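 Female SCID mice bore s.c. HT-29 xenografts (5 × 10^6 cells in Matrigel, about 80 mm3). D-lysine 40 mg/kg was co-injected i.v. with 10 μCi (0.37 MBq) of purified 177Lu-conjugate. Tissues were harvested at 24 h, weighed and gamma-counted, reported as %ID/g; mean ± SD, n = 5.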

[14] = Drug uptake in spleen of SCID mouse xenografted with human HT-29 cells pretreated for 1 hr with colchicine at 1 mg/kg, ip followed by 177Lu labelled compound at 0.37 MBq/mouse, iv measured at 24 hrs by gamma counter analysis; format: ADME, organism-based; conditions: in vivo
Outline: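 HT-29 xenograft SCID mice pretreated with colchicine 1 mg/kg i.p., then given 177Lu conjugate i.v. at 10 μCi (0.37 MBq)/mouse. Tissues excised at 24 h, weighed and gamma counted for %ID/g (n = 5, mean ± SD).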

[15] = Drug uptake in kidney of SCID mouse xenografted with human HT-29 cells using 177Lu labelled compound at 0.37 MBq/mouse, iv co-treated with D-lysine at 40 mg/kg measured at 24 hrs by gamma counter analysis; format: ADME, organism-based; conditions: in vivo; outline: as §4

| SMILES | K (Cathepsin B [1]) | Drug excretion [2] | Drug uptake [3] | Activity (Procathepsin L) | Drug uptake [4] | Ratio [5] | Drug uptake [6] | Drug uptake [7] | Drug uptake [8] | Drug uptake [9] | Drug uptake [10] | Activity (Cathepsin B [11]) | Drug uptake [12] | Drug uptake [13] | Drug uptake [14] | Drug uptake [15] |
| --- | --- | --- | --- | --- | --- | --- | --- | --- | --- | --- | --- | --- | --- | --- | --- | --- |
| Cc1cc(O)cc(C)c1C[C@H](NC(=O)[C@@H]1CCCN1C(=O)[C@H](CCCNC(=N)N)NC(=O)[C@H](CCCNC(=N)N)N(C)C(=O)[C@@H]1CCCN1C(=O)[C@H](CCCCN)NC(=O)[C@@H](CO)NC(=O)[C@@H](CO)NC(=O)[C@@H](CO)NC(=O)[C@H](Cc1cn(CCNC(=O)[C@H](CCCNC(=N)N)NC(=O)[C@H](CC(C)C)NC(=O)CCC(=O)O)nn1)NC(=O)CN1CCN(CC(=O)O)CCN(CC(=O)O)CCN(CC(=O)O)CC1)C(=O)N[C@H](C(=O)N[C@@H](CC(C)C)C(=O)O)C(C)(C)C | 182 µM |  |  |  |  |  |  |  |  |  |  |  |  |  |  |  |
| Cc1cc(O)cc(C)c1C[C@H](NC(=O)[C@@H]1CCCN1C(=O)[C@H](CCCNC(=N)N)NC(=O)[C@H](CCCNC(=N)N)N(C)C(=O)[C@@H]1CCCN1C(=O)[C@H](CCCCN)NC(=O)[C@@H](CO)NC(=O)[C@@H](CO)NC(=O)[C@@H](CO)NC(=O)[C@H](Cc1cn(CCNC(=O)[C@H](CCCNC(=N)N)NC(=O)[C@H](CC(C)C)NC(=O)C2OC2C(=O)O)nn1)NC(=O)CN1CCN(CC(=O)O)CCN(CC(=O)O)CCN(CC(=O)O)CC1)C(=O)N[C@H](C(=O)N[C@@H](CC(C)C)C(=O)O)C(C)(C)C (stereo partly specified) |  | 85 %ID | 60% | inactive | 0.2 % ID/g | 8 | 80% | 3.2 % ID/g | 80% | 0.21 % ID/g | Active | Active | 1.7 % ID/g | 0.41 % ID/g | 4 % ID/g | 34 % ID/g |
